From ChEMBL document CHEMBL3259717, “Synthetic calanolides with bactericidal activity against replicating and nonreplicating Mycobacterium tuberculosis” (J Med Chem, 2014) come the findings set out here.

The subject of data set [1] is Mycobacterium tuberculosis. Put plainly: Antibacterial activity against non-replicating form of Mycobacterium tuberculosis MC2 6220 assessed as growth inhibition after 3 days by high-throughput screening assay. The format is functional. The note with it: MC2 6220, 72 h. A digest of the protocol: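 Log-phase mc26220 washed in PBS/tyloxapol, resuspended in Sauton's-based NR medium (butyrate, 0.5 mM NaNO2, pH 5.0) at OD580 0.1. Compound exposure 3 days at 37 °C, 1% O2, 5% CO2. Then R medium added (5-fold dilution), 7 days outgrowth at 20% O2. OD580 read; MIC90 = 90% inhibition vs DMSO.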

Data set [2] relates to Mycobacterium tuberculosis. In words: Antibacterial activity against replicating form of Mycobacterium tuberculosis MC2 6220 assessed as growth inhibition after 7 days by high-throughput screening assay. As to conditions: MC2 6220, 168 h. The data set is classed as functional. A digest of the protocol:
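Attenuated Mtb mc26220 ΔpanCDΔlysA in 7H9 with glycerol, tyloxapol, OADC, casein amino acids, 240 μg/mL L-lysine, 24 μg/mL pantothenate. Mid-log cells diluted to OD580 0.01 in 384-well plates, compound in DMSO, 7 days at 37 °C, 20% O2, 5% CO2. OD580 read; MIC90 = 90% growth inhibition vs DMSO.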

Data set [3] is described as follows: Cytotoxicity against human HepG2 cells assessed as decrease in ATP signal after 2 days by CellTiter-Glo assay. The format is cell-based. As to conditions: read-out: LD50. A digest of the protocol:
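HepG2 in DMEM with 10% FBS, pyruvate, glutamine, HEPES and nonessential amino acids, seeded 3000 cells/well in 384-well plates. Compound for 2 days at 1% final DMSO. ATP read by CellTiter-Glo luminescence. LD50 = 50% drop in ATP signal vs DMSO. SI = LD50/MIC90 against replicating Mtb.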
In general terms: Cellular ATP, detected with luciferase, serves as a proxy for viable cell number.

SMILES strings stand for the structures. Values after ≈ are worked out from the molar mass of the structure shown.

As a reminder, the MIC90 is an inhibitory concentration at the 90% level, which refers to growth in some studies and to a panel of isolates in others. With `CCCc1cc(=O)oc2cc(OCC3CC3)c3c(c12)OC(C)(C)C=C3`, the MIC90 in data set [1] and in data set [2] was above 17 µg/mL throughout.

Regarding `CCCc1cc(=O)oc2cc(N3CCN(C(=O)Nc4ccc(F)cc4)CC3)c3c(c12)OC(C)(C)C=C3`, the MIC90 in data set [1] and in data set [2] was above 25 µg/mL in each case. Besides, the CC50 at 48 h in data set [3] is above 25 µg/mL.

Turning to `Cc1cc(=O)oc2cc(-c3ccc([N+](=O)[O-])o3)c3c(c12)OC(C)(C)C=C3`, the MIC90 in data set [1] and in data set [2] was above 18 µg/mL in each case. Moreover, the CC50 at 48 h in data set [3] was above 18 µg/mL.

In the case of `CCCc1cc(=O)oc2cc(OC(C)=O)c3c(c12)OC(C)(C)C=C3`, the MIC90 in data set [1] and in data set [2] was above 16 µg/mL in each case.

Turning to `CCCc1cc(=O)oc2c3c(c4cc([N+](=O)[O-])oc4c12)OC(C)CC3=O` (stereo not drawn), the MIC90 is 6 µg/mL (≈ 16.8 µM) in data set [1] and above 50 µg/mL in data set [2].

Regarding `CCCc1cc(=O)oc2cc(NCc3cccc(F)c3)c3c(c12)OC(C)(C)C=C3`, the MIC90 in data set [1] and in data set [2] was above 20 µg/mL throughout.

For the compound `CCCc1cc(=O)oc2cc(N3CCSCC3)c3c(c12)OC(C)(C)C=C3`, the MIC90 in data set [1] and in data set [2] was above 19 µg/mL each time.

On to `CCCc1cc(=O)oc2cc(OCCc3cccs3)c3c(c12)OC(C)(C)C=C3`, for which the MIC90 in data set [1] and in data set [2] was above 20 µg/mL throughout.

`CCCc1cc(=O)oc2c1c1c(c3occc32)C=CC(C)(C)O1`: the MIC90 in data set [1] and in data set [2] was above 100 µg/mL each time.

`CCCc1cc(=O)oc2cc(NCc3ccc(F)cc3)c3c(c12)OC(C)(C)C=C3`: the MIC90 in data set [1] and in data set [2] was above 20 µg/mL each time.

In the case of `CCCc1cc(=O)oc2c1c(O)cc1oc([N+](=O)[O-])cc12`, the MIC90 in data set [1] and in data set [2] was above 14 µg/mL each time.

With `CCCc1cc(=O)oc2cc(N3CCN(C(=O)NC4CCCCC4)CC3)c3c(c12)OC(C)(C)C=C3`, the MIC90 in data set [1] and in data set [2] was above 24 µg/mL each time. In data set [3], the CC50 at 48 h was above 24 µg/mL.

Consider `CC1(C)C=Cc2c(c3c(-c4ccccc4)cc(=O)oc3c3cc([N+](=O)[O-])oc23)O1`, for which the MIC90 in data set [1] amounted to 19 µg/mL (≈ 48.8 µM); in data set [2], 2 µg/mL (≈ 5.14 µM).

With `CCCc1cc(=O)oc2c3c(c4c(c12)OC(C)(C)C=C4)OC(O)C3=O` (stereo not drawn), the MIC90 was 17 µg/mL (≈ 49.7 µM) in data set [1] and above 17 µg/mL in data set [2].

Regarding `CCCc1cc(=O)oc2c(C(=O)CC)c(N(C)C)c3c(c12)OC(C)(C)C=C3`, the MIC90 in data set [1] and in data set [2] was above 18 µg/mL throughout.

On to `CCCc1cc(=O)oc2cc(NC(C)=O)c3c(c12)OC(C)(C)C=C3`, for which the MIC90 in data set [1] and in data set [2] was above 16 µg/mL in each case.

On to `CCCc1cc(=O)oc2c1c(OCCN1CCOCC1)cc1oc([N+](=O)[O-])c(CO)c12`, for which the MIC90 in data set [1] and in data set [2] was 100 µg/mL (≈ 231 µM) in each case.

As for `CCCc1cc(=O)oc2cc(Nc3ccccc3)c3c(c12)OC(C)(C)C=C3`, the MIC90 in data set [1] and in data set [2] was above 18 µg/mL each time.

Consider `CCCc1cc(=O)oc2cc(NC(=O)c3ccccc3)c3c(c12)OC(C)(C)C=C3`, for which the MIC90 in data set [1] and in data set [2] was above 19 µg/mL in each case.

On to `CCCc1cc(=O)oc2cc(NC(=O)Nc3ccc(F)cc3)c3c(c12)OC(C)(C)C=C3`, for which the MIC90 in data set [1] and in data set [2] was above 21 µg/mL each time.

`CCCc1cc(=O)oc2c(C(=O)CC)c(N3CCN(c4ccccn4)CC3)c3c(c12)OC(C)(C)C=C3`: the MIC90 in data set [1] and in data set [2] was above 24 µg/mL in each case.

With `CCCc1cc(=O)oc2cc(OCc3ccccc3)c3c(c12)OC(C)(C)C=C3`, the MIC90 in data set [1] and in data set [2] was above 19 µg/mL throughout.

Consider `CCCc1cc(=O)oc2c(C(=O)CC)c(N3CCOCC3)c3c(c12)OC(C)(C)C=C3`, for which the MIC90 in data set [1] and in data set [2] was above 21 µg/mL in each case.

In the case of `CCCc1cc(=O)oc2cc(NCc3ccccc3)c3c(c12)OC(C)(C)C=C3`, the MIC90 in data set [1] was above 19 µg/mL; in data set [2], 19 µg/mL (≈ 50.6 µM).

Turning to `CC1(C)C=Cc2c(c3c4c(c(=O)oc3c3cc([N+](=O)[O-])oc23)CCCC4)O1`, the MIC90 in data set [1] is 2 µg/mL (≈ 5.44 µM); in data set [2], below 0.2 µg/mL.

In the case of `CCCc1cc(=O)oc2cc(OCCCO)c3c(c12)OC(C)(C)C=C3`, the MIC90 in data set [1] and in data set [2] was above 17 µg/mL each time.

Take `CCCc1cc(=O)oc2cc(OC3CCN(C(=O)Nc4ccc(F)cc4)CC3)c3c(c12)OC(C)(C)C=C3`: the MIC90 in data set [1] and in data set [2] was above 24 µg/mL in each case.

Consider `CCCc1cc(=O)oc2c3c(c4c(c12)OC(C)(C)C=C4)OC(C)(OC(C)=O)C3=O` (stereo not drawn), for which the MIC90 in data set [1] and in data set [2] was above 20 µg/mL each time.

Take `CCCc1c(F)c(=O)oc2c1c1c(c3oc([N+](=O)[O-])cc32)C=CC(C)(C)O1`: the MIC90 in data set [1] and in data set [2] was 19 µg/mL (≈ 50.9 µM) each time.

On to `CCCc1cc(=O)oc2cc(N3CCC(O)CC3)c3c(c12)OC(C)(C)C=C3`, for which the MIC90 in data set [1] and in data set [2] was above 18 µg/mL each time.

For `CCCC1CC(=O)Oc2c1c1c(c3oc([N+](=O)[O-])cc23)C=CC(C)(C)O1` (stereo not drawn), the MIC90 in data set [1] and in data set [2] was above 18 µg/mL throughout.

On to `CCCc1cc(=O)oc2cc(NC(=O)c3cnccn3)c3c(c12)OC(C)(C)C=C3`, for which the MIC90 in data set [1] and in data set [2] was above 20 µg/mL each time.

On to `CCCc1cc(=O)oc2c(C(=O)CC)c(N3CCN(c4ccncc4)CC3)c3c(c12)OC(C)(C)C=C3`, for which the MIC90 in data set [1] and in data set [2] was above 24 µg/mL each time.

Consider `CCCc1cc(=O)oc2c(C(=O)CC)c(N3CCN(Cc4ccc(F)cc4)CC3)c3c(c12)OC(C)(C)C=C3`, for which the figures for the MIC90 in data set [1] and in data set [2] were 26 µg/mL (≈ 50.1 µM) and above 26 µg/mL, respectively.

With `CCCc1cc(=O)oc2cc(NC(=O)Nc3cccc4ccccc34)c3c(c12)OC(C)(C)C=C3`, the MIC90 in data set [1] and in data set [2] was above 23 µg/mL in each case.

On to `CCCc1cc(=O)oc2c3c(c4c(c12)OC(C)(C)C=C4)OC(OC(C)=O)C3=O` (stereo not drawn), for which the figures for the MIC90 in data set [1] and in data set [2] were 6 µg/mL (≈ 15.6 µM) and above 100 µg/mL, respectively.

On to `CCCc1cc(=O)oc2cc(OC(=O)c3ccccc3)c3c(c12)OC(C)(C)C=C3`, for which the MIC90 in data set [1] and in data set [2] was above 20 µg/mL throughout.

Regarding `CCCc1cc(=O)oc2c1c(-c1ccc(F)cc1)cc1oc([N+](=O)[O-])cc12`, the values for the MIC90 in data set [1] and in data set [2] were 18 µg/mL (≈ 49 µM) and 0.7 µg/mL (≈ 1.91 µM), respectively.

Consider `Cc1c(Cc2ccccc2)c(=O)oc2c1c1c(c3oc([N+](=O)[O-])cc32)C=CC(C)(C)O1`, for which the MIC90 in data set [1] is above 21 µg/mL; in data set [2] it was 2 µg/mL (≈ 4.79 µM).

`CCCc1cc(=O)oc2c(C(=O)CC)c(N3CCN(c4ccc(OC)cc4)CC3)c3c(c12)OC(C)(C)C=C3`: the MIC90 in data set [1] and in data set [2] was above 26 µg/mL in each case.

For the compound `CCCc1cc(=O)oc2cc(OC(=O)/C=C/c3ccccc3)c3c(c12)OC(C)(C)C=C3`, the MIC90 in data set [1] and in data set [2] was above 21 µg/mL in each case.

As to `CCCc1cc(=O)oc2cc(OCC(=O)NCCc3ccccc3)c3c(c12)OC(C)(C)C=C3`, the MIC90 in data set [1] and in data set [2] was above 22 µg/mL throughout.

`CCCc1cc(=O)oc2cc(OC)c3c(c12)OC(C)(C)C=C3`: the MIC90 in data set [1] and in data set [2] was above 15 µg/mL throughout.

Regarding `CCCc1cc(=O)oc2c(C(=O)CC)c(N3CCSCC3)c3c(c12)OC(C)(C)C=C3`, the MIC90 in data set [1] and in data set [2] was above 21 µg/mL in each case.

With `Cc1cc(=O)oc2cc(NC(=O)c3ccc([N+](=O)[O-])o3)c3c(c12)OC(C)(C)C=C3`, the MIC90 in data set [1] and in data set [2] was above 20 µg/mL each time.
